The values that follow come from ChEMBL document CHEMBL3243963, “Drugs derived from cannabinoids. 7. Tachycardia and analgesia structure-activity relationships in delta9-tetrahydrocannabinol and some synthetic analogues” (J Med Chem, 1978).

For data set [1], the system named is Mus musculus. Description: Analgesic activity in po dosed mouse by hot plate test. Type of data set: functional. The gist of the method:
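Mouse hot-plate antinociception after oral dosing, ten mice per dose. ED50 with 95% confidence limits by computerized Litchfield–Wilcoxon method.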
In general terms: Thermal pain tests record how soon the animal reacts.

For another data set, the system named is Rattus norvegicus. Description: Toxicity in ip dosed Wistar rat assessed as tachycardia. Type of data set: organism-based. Conditions: in vivo. The gist of the method: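 Conscious rats on a warming plate, with rectal temperature kept below 39 °C. Heart rate taken from tail pulse sound (piezo contact microphone, tachograph). Agents given ip in absolute ethanol or distilled water according to solubility. Maximum heart-rate increase plotted against log dose. ED50 with 95% confidence limits by computerized Litchfield–Wilcoxon. Five, six or twelve rats per dose depending on compound.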

The subject of data set [2] is Mus musculus. Description: Analgesic activity in po dosed mouse by anti-writhing test. It is filed as functional. The gist of the method: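 Mouse antiwrithing test after oral dosing, five mice per dose. ED50 (half-maximal effect dose) with 95% confidence limits by computerized modification of Litchfield–Wilcoxon.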

Turning to `C#CCN1CCC2=C(C1)c1c(OC(=O)C(C)CCN3CCCCC3C)cc(C(C)C(C)CCCCC)cc1OC2(C)C.Cl` (stereo unspecified), the figures for the ED50 in the data set on Mus musculus [1], in the data set with Rattus norvegicus and with Mus musculus [2] were 3.8 mg/kg, 0.53 mg/kg and 7.3 mg/kg, respectively. Moreover, in the data set with Rattus norvegicus, the Activity entry was “Dose-dependent effect”.

On to `Br.CCCCCc1cc(OC(=O)CCCN2CCOCC2)c2c(c1)OC(C)(C)[C@@H]1CCC(C)=C[C@@H]21`, for which the ED50 was 168 mg/kg in the data set with Mus musculus [1], 0.092 mg/kg in the data set on Rattus norvegicus and above 40 mg/kg in the data set with Mus musculus [2]. Further, the Activity entry in the data set with Rattus norvegicus is recorded as “Dose-dependent effect”.

`CCCCCC(C)C(C)c1cc(OC(=O)CCCN2CCCCC2)c2c(c1)OC(C)(C)C1=C2CC(C)CC1.Cl` (stereo unspecified): the ED50 in the data set with Mus musculus [1] was 15 mg/kg; in the data set with Rattus norvegicus, 1.92 mg/kg; in the data set on Mus musculus [2], 25.9 mg/kg. The Activity result in the data set on Rattus norvegicus is on record as “Dose-dependent effect”.

As for `Br.CCCCCC(C)C(C)c1cc(OC(=O)CCCN2CCOCC2)c2c(c1)OC(C)(C)C1=C2CC(C)CC1` (stereo unspecified), the values for the ED50 in the data set on Mus musculus [1], in the data set with Rattus norvegicus and in the data set on Mus musculus [2] were 0.5 mg/kg, 2.13 mg/kg and 2.3 mg/kg, respectively. The Activity entry in the data set with Rattus norvegicus is “Dose-dependent effect”.

Regarding `C#CCN1CCC2=C(C1)c1c(OC(=O)C(C)CCN3CCCCC3)cc(C(C)C(C)CCCCC)cc1OC2(C)C.Cl` (stereo unspecified), the ED50 is 4.6 mg/kg in the data set on Mus musculus [1], 0.4 mg/kg in the data set on Rattus norvegicus and 12.2 mg/kg in the data set on Mus musculus [2]. Moreover, the Activity result with Rattus norvegicus is reported as “Dose-dependent effect”.

As to `C#CCN1CCC2=C(C1)c1c(O)cc(C(C)C(C)CCCCC)cc1OC2(C)C` (stereo unspecified), the figures for the ED50 in the data set with Mus musculus [1], in the data set on Rattus norvegicus and in the data set with Mus musculus [2] were 7.7 mg/kg, 0.061 mg/kg and 4.3 mg/kg, respectively. Further, in the data set with Rattus norvegicus, the Activity entry was “Dose-dependent effect”.

On to `CCCCCC(C)C(C)c1cc(O)c2c(c1)OC(C)(C)C1=C2CC(C)CC1` (mixture of isomers), for which the ED50 with Mus musculus [1] was 9.3 mg/kg; in the data set with Rattus norvegicus, 0.31 mg/kg; with Mus musculus [2], 3 mg/kg. In addition, the Activity result in the data set on Rattus norvegicus is on record as “Dose-dependent effect”.

With `CCCCCc1cc(O)c2c(c1)OC(C)(C)[C@@H]1CCC(C)=C[C@@H]21` [DRONABINOL], the ED50 in the data set with Mus musculus [1] is above 100 mg/kg; in the data set with Rattus norvegicus, 0.062 mg/kg; with Mus musculus [2], 43 mg/kg. In addition, the Activity entry in the data set on Rattus norvegicus is “Dose-dependent effect”.

As for `C#CCN1CCC2=C(C1)c1c(OC(=O)CCCN3CCCCC3)cc(C(C)C(C)CCCCC)cc1OC2(C)C.Cl` (stereo unspecified) [NABITAN HYDROCHLORIDE], the ED50 in the data set on Mus musculus [1] worked out at 5.3 mg/kg; with Rattus norvegicus, 0.11 mg/kg; in the data set on Mus musculus [2] it was 12 mg/kg. In the data set with Rattus norvegicus, the Activity entry is on record as “Dose-dependent effect”.

What is called ED50 is the dose at which the effect has come halfway, by size or by number of responders.
